# Active and inactive are the calls of the source. The calls are words filed in the database; no cut-off is given here.
# Assays:
# Influenza A virus [1] = test: Antiviral activity against influenza A H3N2 virus in MDCK cells; type: functional, organism-based
# How it was run: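 Confluent MDCK monolayers were infected with influenza A H3N2 (A3 China/15/90) for 2 h at 37 °C. The inoculum was removed and the cells were treated with a range of compound concentrations. CPE was scored once the virus control reached 4+. The concentration giving 50% reduction of virus-induced CPE was found by Reed–Muench interpolation.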
# Influenza A virus [2] = test: Cytotoxicity in MDCK cells infected with influenza A H3N2 virus; type: functional
# How it was run: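 Confluent MDCK monolayers were infected with influenza A H3N2 (A3 China/15/90) for 2 h at 37 °C, then the inoculum was removed and a range of compound concentrations added. Cultures were read when the virus control reached 4+ CPE. The value is the concentration causing microscopically detectable toxicity in the virus-infected cultures.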
# Influenza B virus = test: Inhibitory activity against influenza B virus; type: functional, organism-based
# [3] = Influenza A virus, H3N2, MDCK, read-out: IC50
SMILES,IC50 (Influenza A virus [1]; mdck),CC50 (Influenza A virus [2]),Activity (Influenza B virus),IC50 (Influenza A virus [1]; [3]) [µg/mL]
Cc1oc2nc1C(=O)N[C@@H](C)c1nc(co1)C(=O)N[C@@H](CC(C)C)C(=O)N1CCC[C@H]1C(=O)N[C@@H](C(C)C)c1nc-2cs1 [LEUCAMIDE A],Not Active,inactive,–,–
COC(=O)c1coc([C@H](C)NC(=O)c2nc(-c3csc([C@@H](NC(=O)CC=C(C)C)C(C)C)n3)oc2C)n1,–,577 µg/mL,inactive,–
COC(=O)c1nc(-c2csc([C@@H](NC(=O)c3cccc(F)c3)C(C)C)n2)oc1C,–,> 1000 µg/mL,inactive,> 86.2
C/C=C(\C)C(=O)N[C@H](c1nc(-c2nc(C(=O)OC)c(C)o2)cs1)C(C)C,–,231 µg/mL,inactive,37
COC(=O)c1nc(-c2csc([C@@H](NC(=O)CC3=CCCCC3)C(C)C)n2)oc1C,–,231 µg/mL,inactive,–
COC(=O)c1nc(-c2csc([C@@H](NC(=O)CCC=C(C)C)C(C)C)n2)oc1C,–,577 µg/mL,inactive,37
COC(=O)c1nc(-c2csc([C@@H](NC(=O)C3CCC3)C(C)C)n2)oc1C,–,500 µg/mL,inactive,–
Cc1oc(-c2csc([C@@H](NC(=O)CC3=CCCC3)C(C)C)n2)nc1C(=O)O,–,481 µg/mL,inactive,29
COC(=O)c1nc(-c2csc([C@@H](NC(=O)CC3=CCCC3)C(C)C)n2)oc1C,–,333 µg/mL,inactive,–
COC(=O)c1coc([C@H](C)NC(=O)c2nc(-c3csc([C@@H](NC(=O)CC4=CCCCC4)C(C)C)n3)oc2C)n1,–,577 µg/mL,inactive,44.5
COC(=O)c1nc(-c2csc([C@@H](NC(=O)C3CCCCC3)C(C)C)n2)oc1C,–,144 µg/mL,inactive,43.6
COC(=O)c1nc(-c2csc([C@@H](NC(=O)CC=C(C)C)C(C)C)n2)oc1C,–,> 1000 µg/mL,inactive,192
COC(=O)c1nc(-c2csc([C@@H](NC(=O)c3ccccc3OC)C(C)C)n2)oc1C,–,333 µg/mL,inactive,47.7
COC(=O)c1coc([C@H](C)NC(=O)c2nc(-c3csc([C@@H](NC(=O)C4CCCCC4)C(C)C)n3)oc2C)n1,–,144 µg/mL,inactive,–
C=CCCC(=O)N[C@H](c1nc(-c2nc(C(=O)OC)c(C)o2)cs1)C(C)C,–,577 µg/mL,inactive,–
CCC(=O)N[C@H](c1nc(-c2nc(C(=O)N[C@@H](C)c3nc(C(=O)OC)co3)c(C)o2)cs1)C(C)C,–,577 µg/mL,inactive,–
COC(=O)c1nc(-c2csc([C@@H](NC(=O)C(C)(C)C)C(C)C)n2)oc1C,–,577 µg/mL,inactive,–
CCC(=O)N[C@H](c1nc(-c2nc(C(=O)OC)c(C)o2)cs1)C(C)C,–,577 µg/mL,inactive,–
COC(=O)c1nc(-c2csc([C@@H](N)C(C)C)n2)oc1C,–,577 µg/mL,inactive,259
COc1ccccc1C(=O)N[C@H](c1nc(-c2nc(C(=O)O)c(C)o2)cs1)C(C)C,–,333 µg/mL,inactive,29
NC(=O)c1ncn([C@@H]2O[C@H](CO)[C@@H](O)[C@H]2O)n1 [RIBAVIRIN],–,–,–,3.73
COC(=O)c1coc([C@H](C)NC(=O)c2nc(-c3csc([C@@H](NC(=O)c4cccc(F)c4)C(C)C)n3)oc2C)n1,–,577 µg/mL,inactive,77

# Reference: ChEMBL document CHEMBL1141874, “Synthesis and biological evaluation of novel bisheterocycle-containing compounds as potential anti-influenza virus agents” (Bioorg Med Chem Lett, 2005)
